Test results: ChEMBL document CHEMBL4346727, “Synthesis and pharmacological evaluation of novel N-Mannich bases derived from 5,5-diphenyl and 5,5-di(propan-2-yl)imidazolidine-2,4-dione core” (Bioorg Med Chem Lett, 2019)
Calls of active or inactive are those of the source. The calls are words filed in the database; no cut-off is given here.

Experiments:
[1] = Neurotoxicity in CD1 mouse at 50 mg/kg, ip measured after 2 hrs by rotarod test; conditions: in vivo
[2] = Neurotoxicity in CD1 mouse at 50 mg/kg, ip measured after 4 hrs by rotarod test; conditions: in vivo
[3] = Neurotoxicity in Sprague-Dawley rat at 30 mg/kg, po measured after 4 hr by rotarod test; format: toxicity, organism-based; conditions: in vivo
Outline: (§1)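 Rats given one oral dose of 30 mg/kg and tested on the rotarod at 0.25, 0.5, 1, 2, 4 and 6 h.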

Mus musculus [4] = test: Anticonvulsant activity in ip dosed CD1 mouse assessed as time to peak effect on protection against 50 mA current-induced seizures; format: functional
Outline: (§2)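 Median effective doses were quantified in the maximal electroshock, subcutaneous pentylenetetrazole and 6 Hz tests after intraperitoneal dosing in mice or oral dosing in rats, at the time of peak effect. ED50 values are reported with ranges in parentheses.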

Mus musculus [5] = test: Anticonvulsant activity in ip dosed CD1 mouse assessed as protection against subcutaneous pentylenetetrazole-induced seizures; format: functional
Outline: as §2

[6] = Protection index, ratio of TD50 for neurotoxicity in po dosed Sprague-Dawley rat by rotarod test to ED50 for anticonvulsant activity in po dosed Sprague-Dawley rat by maximal electroshock seizure test; format: toxicity, organism-based; conditions: in vivo, read-out: Ratio TD50/ED50
[7] = Neurotoxicity in CD1 mouse at 25 mg/kg, ip measured after 4 hrs by rotarod test; conditions: in vivo
Mus musculus [8] = test: Anticonvulsant activity in ip dosed CD1 mouse assessed as protection against 32 mA current-induced seizure by 6 Hz psychomotor seizure test; format: functional
Outline: as §2

Mus musculus [9] = test: Anticonvulsant activity in CD1 mouse assessed as protection against 32 mA current-induced seizure at 25 mg/kg, ip measured after 1 hr by 6 Hz psychomotor seizure test
[10] = Neurotoxicity in Sprague-Dawley rat at 30 mg/kg, po measured after 1 hr by rotarod test; format: toxicity, organism-based; conditions: in vivo
Outline: as §1

[11] = Neurotoxicity in Sprague-Dawley rat at 30 mg/kg, po measured after 15 mins by rotarod test; format: toxicity, organism-based; conditions: in vivo, 0.25 h
Outline: as §1

Mus musculus [12] = test: Anticonvulsant activity in CD1 mouse assessed as protection against 32 mA current-induced seizure at 50 mg/kg, ip measured after 1 hr by 6 Hz psychomotor seizure test
[13] = Neurotoxicity in CD1 mouse at 50 mg/kg, ip measured after 1 hr by rotarod test; conditions: in vivo
Rattus norvegicus = test: Anticonvulsant activity in po dosed Sprague-Dawley rat assessed as time to peak effect on protection against 150 mA current-induced seizures; format: functional
Outline: as §2

[14] = Neurotoxicity in Sprague-Dawley rat at 30 mg/kg, po measured after 30 mins by rotarod test; format: toxicity, organism-based; conditions: in vivo, 0.5 h
Outline: as §1

[15] = Neurotoxicity in po dosed Sprague-Dawley rat model by rotarod test; format: toxicity, organism-based; conditions: in vivo
Outline: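 Rats dosed orally; neurotoxicity scored on the rotarod. Screening used a fixed 30 mg/kg, with animals checked at 0.25, 0.5, 1, 2, 4 and 6 h; the reading is the number of four rats showing neurotoxicity. In quantitative runs, a median toxic dose (TD50, mg/kg) was determined after oral dosing at the time of peak effect.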

Mus musculus [16] = test: Anticonvulsant activity in ip dosed CD1 mouse assessed as protection against 50 mA current-induced seizure and measured after 0.5 hrs by maximal electroshock seizure test; format: functional; conditions: read-out: MED
Outline: (§3)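 Mice were screened after intraperitoneal doses of 30, 100 and 300 mg/kg in the maximal electroshock and subcutaneous pentylenetetrazole tests, examined at 0.5 and 4 h. The value recorded is the minimum dose showing activity. No activity up to 300 mg/kg is scored as absent.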

Mus musculus [17] = test: Anticonvulsant activity in ip dosed CD1 mouse assessed as protection against 50 mA current-induced seizures; format: functional
Outline: as §2

[18] = Neurotoxicity in po dosed Sprague-Dawley rat assessed as time to peak effect by rotarod test; format: toxicity, organism-based; conditions: in vivo
Mus musculus [19] = test: Anticonvulsant activity in CD1 mouse assessed as protection against subcutaneous pentylenetetrazole-induced seizures at 300 mg/kg, ip and measured after 4 hrs; format: functional, organism-based
Outline: as §3

[20] = Neurotoxicity in ip dosed CD1 mouse assessed as time to peak effect by rotarod test; format: toxicity, organism-based; conditions: in vivo
[21] = Neurotoxicity in CD1 mouse at 25 mg/kg, ip measured after 15 mins by rotarod test; conditions: in vivo, 0.25 h
Mus musculus [22] = test: Anticonvulsant activity in ip dosed CD1 mouse assessed as protection against 50 mA current-induced seizure and measured after 4 hrs by maximal electroshock seizure test; format: functional; conditions: read-out: MED
Outline: as §3

Mus musculus [23] = test: Anticonvulsant activity in CD1 mouse assessed as protection against 32 mA current-induced seizure at 100 mg/kg, ip measured after 4 hrs by 6 Hz psychomotor seizure test
[24] = Neurotoxicity in CD1 mouse at 25 mg/kg, ip measured after 30 mins by rotarod test; conditions: in vivo, 0.5 h

Question: With `CN1CCN(CN2C(=O)NC(c3ccccc3)(c3ccccc3)C2=O)CC1` as the compound, how does the Activity [1] read?
Answer: Non-Toxic

Question: What about the Activity [2] of the same compound?
Answer: Non-Toxic

Question: And the Activity [3]?
Answer: Non-Toxic

Question: And the Time (Mus musculus [4])?
Answer: 4 h

Question: What about the ED50 (Mus musculus [5]) of the same compound?
Answer: > 80 mg/kg

Question: And the selectivity ratio [6]?
Answer: > 13

Question: What about the Activity [7] of the same compound?
Answer: Non-Toxic

Question: And the ED50 (Mus musculus [8])?
Answer: 12.2 mg/kg

Question: And the Activity (Mus musculus [9])?
Answer: Active

Question: What about the Activity [10] of the same compound?
Answer: Non-Toxic

Question: And the Activity [11]?
Answer: Non-Toxic

Question: What about the Activity (Mus musculus [12]) of the same compound?
Answer: Active

Question: And the Activity [13]?
Answer: Non-Toxic

Question: And the Time (Rattus norvegicus)?
Answer: 2 h

Question: What about the Activity [14] of the same compound?
Answer: Non-Toxic

Question: And the TD50 [15]?
Answer: > 500 mg/kg

Question: And the minimal effective dose (Mus musculus [16])?
Answer: 10 mg/kg

Question: What about the ED50 (Mus musculus [17]) of the same compound?
Answer: 11.1 mg/kg

Question: And the Time [18]?
Answer: 2 h

Question: And the Activity (Mus musculus [19])?
Answer: inactive

Question: And the Time [20]?
Answer: 1 h

Question: And the Activity [21]?
Answer: Non-Toxic

Question: What about the minimal effective dose (Mus musculus [22]) of the same compound?
Answer: 10 mg/kg

Question: What about the Activity (Mus musculus [23]) of the same compound?
Answer: Active

Question: And the Activity [24]?
Answer: Non-Toxic
